From ChEMBL document CHEMBL1165882, “Synthesis and modulation properties of imidazo[4,5-b]pyridin-7-one and indazole-4,7-dione derivatives towards the Cryptosporidium parvum CpABC3 transporter” (Eur J Med Chem, 2010)

Tests used:
[1] = Inhibition of Cryptosporidium parvum recombinant H6-NBD1 of ABC3 transporter ATPase activity expressed in Escherichia coli BL21(DE3) after 10 mins
How it was run: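 Purified His6-NBD1 (2.5 μM final) incubated 10 min at 37 °C in 50 mM Tris pH 7.3, 100 mM KCl, 4 mM MgCl2, 0.02% HECAMEG with serially diluted compounds at various ATP concentrations. Reaction products quantified in triplicate by reverse-phase HPLC, detection at 254 nm; inhibition type and Ki by non-linear regression.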

[2] = tested on: Cryptosporidium parvum; experiment: Binding affinity to Cryptosporidium parvum recombinant H6-NBD1 of ABC3 transporter expressed in Escherichia coli BL21(DE3) assessed as intrinsic fluorescence quenching at 100 uM relative to control
How it was run: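 His6-tagged NBD1 purified on Ni-NTA, dialyzed against 50 mM Tris pH 7.3/100 mM KCl/0.02% HECAMEG/20% glycerol. Protein 0.25–0.5 μM in 50 mM Tris pH 7.3, 100 mM KCl, 0.02% HECAMEG; compounds 100 μM from DMSO stocks (≤2.5% DMSO), 30 min at 20 ± 2 °C. Excitation 295 nm, emission 328 nm; % of dialysis-buffer/solvent control; triplicates, 3 separate experiments.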

SMILES | Ki ([1]; read-out: Ki) | Activity [2] | Ki [1]
CC(C)(C)OC(=O)NCCCn1ccc(=O)c2c1ncn2Cc1ccccc1 | 539 µM | 96.1% | –
CCOC(=O)C(C)n1ccc(=O)c2c1ncn2Cc1ccccc1 (racemic) | 232 µM | 69.3% | –
CC(=O)[C@H]1CC[C@H]2[C@@H]3CCC4=CC(=O)CC[C@]4(C)[C@H]3CC[C@]12C | – | 71.7% | –
O=C1C=CC(=O)c2c1cnn2Cc1ccccc1 | – | 22.9% | –
CCOC(=O)CCCn1ccc(=O)c2c1ncn2Cc1ccccc1 | – | 80.1% | –
CC(C)(C)OC(=O)NCCCCCCn1ccc(=O)c2c1ncn2Cc1ccccc1 | – | 60.8% | Not Active
CCOC(=O)Cn1ccc(=O)c2c1ncn2Cc1ccccc1 | – | 85.5% | –
Cc1nc(Cn2ncc3c2C(=O)C=CC3=O)cs1 | 116 µM | 21.6% | –
Nc1ncnc2c1ncn2[C@@H]1O[C@H](COP(=O)(O)OP(=O)(O)OP(=O)(O)O)[C@H]2OC3(O[C@H]21)C([N+](=O)[O-])=CC(=[N+]([O-])[O-])C=C3[N+](=O)[O-] (some centres undefined) [TNP-ATP] | 36.6 µM | 33.1% | –
